The test system of one assay is CHO-K1. The experiment in a line: Cytotoxicity against CHOK1 cells assessed as reduction in cell viability. Particulars: Cricetulus griseus. The class given is cell-based.
Assay [1] deals with Mycobacterium tuberculosis. The assay is described as follows: Antimycobacterial activity against Mycobacterium tuberculosis H37Rv. The class given is functional. The method in brief:
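Drug-sensitive M. tuberculosis H37Rv grown in a glycerol-containing medium; MIC99 is the minimum concentration that inhibits growth of 99% of the bacterial population.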

The structures appear in SMILES notation. ≈ marks a conversion by molar mass, not a printed value.

Among the data in ChEMBL document CHEMBL4725234, “Structure-activity relationship analyses of fusidic acid derivatives highlight crucial role of the C-21 carboxylic acid moiety to its anti-mycobacterial activity” (Bioorg Med Chem, 2020) are IC50 and MIC99 values, retold here.

For the molecule `CCCCCCC(=O)O[C@@H]1CC[C@@]2(C)[C@@H](CC[C@@]3(C)[C@H]2[C@H](O)C[C@H]2/C(=C(\CCC=C(C)C)C(=O)O)[C@@H](OC(C)=O)C[C@@]23C)[C@@H]1C`, the IC50 in the assay on CHO-K1 turned out to be 36.2 µM. For the same molecule, the MIC99 in assay [1] is 5 µM (≈ 3.14 µg/mL).

On to `CCS(=O)(=O)NNC(=O)/C(CCC=C(C)C)=C1\[C@@H](OC(C)=O)C[C@@]2(C)[C@H]1C[C@@H](O)[C@H]1[C@@]3(C)CC[C@@H](O)[C@@H](C)[C@@H]3CC[C@@]12C`, for which, in the assay with CHO-K1, the IC50 turned out to be 77.3 µM. The MIC99 in assay [1] came out at 40 µM (≈ 24.9 µg/mL).

As for `CC(=O)O[C@H]1C[C@@]2(C)[C@@H](C[C@@H](O)[C@H]3[C@@]4(C)CC[C@@H](O)[C@@H](C)[C@@H]4CC[C@@]32C)/C1=C(\CCC=C(C)C)C(=O)NS(=O)(=O)c1ccccc1`, in the assay on CHO-K1, the IC50 amounted to 96.1 µM. Further, in assay [1], the MIC99 is more than 125 µM.

For the molecule `CC(=O)O[C@H]1C[C@@]2(C)[C@@H](C[C@@H](O)[C@H]3[C@@]4(C)CC[C@@H](O)[C@@H](C)[C@@H]4CC[C@@]32C)/C1=C(\CCC=C(C)C)c1n[nH]c(=O)o1`, the IC50 with CHO-K1 came out at 82 µM. In addition, the MIC99 in assay [1] was determined as 80 µM (≈ 44.5 µg/mL).

Take `CC(=O)O[C@H]1C[C@@]2(C)[C@@H](C[C@@H](O)[C@H]3[C@@]4(C)CC[C@@H](O)[C@@H](C)[C@@H]4CC[C@@]32C)/C1=C(\CCC=C(C)C)c1nc(C)no1`: in the assay on CHO-K1, the IC50 is 47.8 µM. This molecule gave an MIC99 in assay [1] of more than 125 µM.

Take `CC(=O)O[C@H]1C[C@@]2(C)[C@@H](C[C@@H](O)[C@H]3[C@@]4(C)CC[C@@H](O)[C@@H](C)[C@@H]4CC[C@@]32C)/C1=C(\CCC=C(C)C)C(=O)NNS(=O)(=O)c1ccc(Cl)cc1`: the IC50 in the assay with CHO-K1 was 53.2 µM. The molecule further returned an MIC99 in assay [1] of more than 125 µM.

In the case of `CC(=O)O[C@H]1C[C@@]2(C)[C@@H](C[C@@H](O)[C@H]3[C@@]4(C)CC[C@@H](O)[C@@H](C)[C@@H]4CC[C@@]32C)/C1=C(\CCC=C(C)C)C(=O)NN`, the IC50 with CHO-K1 came out at 112 µM. In assay [1], the MIC99 came to 40 µM (≈ 21.2 µg/mL).

`CC(=O)O[C@H]1C[C@@]2(C)[C@@H](C[C@@H](O)[C@H]3[C@@]4(C)CC[C@@H](O)[C@@H](C)[C@@H]4CC[C@@]32C)/C1=C(\CCC=C(C)C)C(=O)O` [FUSIDIC ACID]: in the assay with CHO-K1, the IC50 was more than 194 µM. This molecule displayed an MIC99 in assay [1] of 0.6 µM (≈ 0.31 µg/mL).

As to `CCCc1noc(/C(CCC=C(C)C)=C2\[C@@H](OC(C)=O)C[C@@]3(C)[C@H]2C[C@@H](O)[C@H]2[C@@]4(C)CC[C@@H](O)[C@@H](C)[C@@H]4CC[C@@]23C)n1`, the IC50 with CHO-K1 was 68.2 µM. Also, the MIC99 in assay [1] was 80 µM (≈ 46.6 µg/mL).

As for `CCO[C@H]1C[C@@]2(C)[C@@H](C[C@@H](O)[C@H]3[C@@]4(C)CC[C@@H](O)[C@@H](C)[C@@H]4CC[C@@]32C)/C1=C(\CCC=C(C)C)C(=O)O`, the half-inhibitory concentration (IC50) with CHO-K1 was 48.1 µM. Also, the MIC99 in assay [1] came out at 0.8 µM (≈ 0.402 µg/mL).

On to `CC(=O)O[C@H]1C[C@@]2(C)[C@@H](C[C@@H](O)[C@H]3[C@@]4(C)CC[C@@H](O)[C@@H](C)[C@@H]4CC[C@@]32C)/C1=C(\CCC=C(C)C)C(N)=O`, for which, in the assay on CHO-K1, the IC50 came out at 113 µM. This molecule displayed an MIC99 in assay [1] of more than 125 µM.

Take `CCCCCCCCCCCCCCNC(=O)/C(CCC=C(C)C)=C1\[C@@H](OC(C)=O)C[C@@]2(C)[C@H]1C[C@@H](O)[C@H]1[C@@]3(C)CC[C@@H](O)[C@@H](C)[C@@H]3CC[C@@]12C`: in the assay on CHO-K1, the IC50 was more than 140 µM. Also, the MIC99 in assay [1] was more than 125 µM.

Turning to `CC(=O)O[C@H]1C[C@@]2(C)[C@@H](C[C@@H](O)[C@H]3[C@@]4(C)CC[C@@H](O)[C@@H](C)[C@@H]4CC[C@@]32C)/C1=C(\CCCC(C)C)C(=O)NNS(C)(=O)=O`, the concentration for half-maximal inhibition (IC50) in the assay on CHO-K1 came to 97.8 µM. This molecule returned an MIC99 in assay [1] of 10 µM (≈ 6.11 µg/mL).

Regarding `CCCCCCCCCCCCCCCCNC(=O)/C(CCC=C(C)C)=C1\[C@@H](OC(C)=O)C[C@@]2(C)[C@H]1C[C@@H](O)[C@H]1[C@@]3(C)CC[C@@H](O)[C@@H](C)[C@@H]3CC[C@@]12C`, the IC50 with CHO-K1 was more than 135 µM. The molecule also showed an MIC99 in assay [1] of more than 125 µM.

Consider `CC(=O)O[C@H]1C[C@@]2(C)[C@@H](C[C@@H](O)[C@H]3[C@@]4(C)CC[C@@H](O)[C@@H](C)[C@@H]4CC[C@@]32C)/C1=C(\CCC=C(C)C)C(=O)NS(C)(=O)=O`, for which the IC50 in the assay on CHO-K1 is more than 169 µM. Further, in assay [1], the MIC99 was 80 µM (≈ 47.5 µg/mL).

On to `CC(=O)O[C@H]1C[C@@]2(C)[C@@H](C[C@@H](O)[C@H]3[C@@]4(C)CC[C@@H](O)[C@@H](C)[C@@H]4CC[C@@]32C)/C1=C(\CCC=C(C)C)C(=O)NS(=O)(=O)c1ccc(F)c(F)c1`, for which the IC50 in the assay with CHO-K1 turned out to be 81.4 µM. In addition, the MIC99 in assay [1] was 20 µM (≈ 13.8 µg/mL).

For `CC(C)=CCC/C(C(=O)NNS(C)(=O)=O)=C1/[C@@H](O)C[C@@]2(C)[C@H]1C[C@@H](O)[C@H]1[C@@]3(C)CC[C@@H](O)[C@@H](C)[C@@H]3CC[C@@]12C`, the IC50 with CHO-K1 was determined as 32 µM. In assay [1], this molecule returned an MIC99 of 40 µM (≈ 22.7 µg/mL).

For `CCCCCCCCCCCCNC(=O)/C(CCC=C(C)C)=C1\[C@@H](OC(C)=O)C[C@@]2(C)[C@H]1C[C@@H](O)[C@H]1[C@@]3(C)CC[C@@H](O)[C@@H](C)[C@@H]3CC[C@@]12C`, the IC50 in the assay on CHO-K1 was more than 146 µM. In assay [1], this molecule showed an MIC99 of more than 125 µM.

With `CC(=O)O[C@H]1C[C@@]2(C)[C@@H](C[C@@H](O)[C@H]3[C@@]4(C)CC[C@@H](O)[C@@H](C)[C@@H]4CC[C@@]32C)/C1=C(\CCC=C(C)C)c1n[nH]c(=S)o1`, the IC50 in the assay on CHO-K1 turned out to be 70 µM. Moreover, the MIC99 in assay [1] came to 80 µM (≈ 45.8 µg/mL).

One may read the IC50 as the concentration that gives 50% inhibition. By MIC99 is commonly meant the lowest concentration that inhibits either 99% of growth or 99% of the strains tested, depending on the study. A high value points to lower susceptibility.
